Bioassay records deposited in PubChem by The Scripps Research Institute Molecular Screening Center.
This is a sample that favours compounds with a hit; in the whole collection about 2.1% have one here.
IMP-1 inhibitor: blocks Pseudomonas aeruginosa IMP-1 metallo-beta-lactamase | purified IMP-1, nitrocefin hydrolysis, epi-absorbance fluorescence | inhibition, % at 5.6 µM | hit rate 0.45% among 290,000;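 active = inhibition above the mean plus 3 SD of all compounds in the same screening run, cut at about 4.5% in these data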;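 also: 0% = IMP-1 with DMSO and 100% = DMSO wells lacking enzyme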
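Assay system: purified recombinant IMP-1 beta-lactamase. Input: IMP-1 0.2 nM before substrate addition. Buffer or medium: Zinc- and detergent-supplemented HEPES buffer, pH 7.1. Schedule: 25 °C, 15 min preincubation, 25 min reaction. Signal: Epi-absorbance fluorescence, 480 nm excitation, 530 nm emission. Evaluation: percent inhibition from optical density relative to buffer-blank wells.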
PKA-R2B activ: activates the human PKA-R2B holoenzyme complex; PKA-R2B holoenzyme dissociation, Cy5-IP20 fluorescence polarization; R2B truncated from residue 108, S112A mutant; 0% DMSO only, 100% 113 µM cGMP; hit rate 0.079% among 340,000; activation, % at 11.4 µM; AID 504700;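 active = activation above a cutoff set at the mean over all compounds plus 3 SD, cut at about 18% in these data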;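 also: higher means more holoenzyme dissociation and a rise in polarization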
Target sequence (P31323 whole entry, looked up, other chains not shown, the tested form may be a part): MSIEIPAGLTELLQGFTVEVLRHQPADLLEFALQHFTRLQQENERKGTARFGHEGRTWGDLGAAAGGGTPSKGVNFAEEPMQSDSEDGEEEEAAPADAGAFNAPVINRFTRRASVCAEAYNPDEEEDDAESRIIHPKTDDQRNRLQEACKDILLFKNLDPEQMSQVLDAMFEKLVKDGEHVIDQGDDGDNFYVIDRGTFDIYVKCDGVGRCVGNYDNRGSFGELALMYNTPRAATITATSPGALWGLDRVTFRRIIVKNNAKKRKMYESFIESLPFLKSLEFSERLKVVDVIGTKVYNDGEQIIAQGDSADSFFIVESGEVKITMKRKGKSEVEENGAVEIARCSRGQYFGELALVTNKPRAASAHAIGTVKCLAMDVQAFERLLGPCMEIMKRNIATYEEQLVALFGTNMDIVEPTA
MsrA act: bovine methionine sulfoxide reductase A activation | activation, % at 10.6 µM | hit rate 0.3% among 360,000 | purified bovine MsrA, absorbance read-out; in the data active = activation above about 7.5%;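 also: 0% = vehicle and 100% = reference activator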
VIM-2 inhibitor: blocks Pseudomonas aeruginosa VIM-2 metallo-beta-lactamase; purified VIM-2, nitrocefin hydrolysis, epi-absorbance fluorescence; inhibition, % at 5.6 µM; hit rate 0.89% among 290,000; AID 1527;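 active = inhibition above the mean of all tested compounds plus 3 SD, cutoff set per screening run, cut at about 7.5% in these data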;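 also: red hydrolysis product quenches plate fluorescence so inhibitors raise well fluorescence; 0% = enzyme with DMSO and 100% = DMSO without enzyme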
PKA-R1A act: activates the PKA-R1A holoenzyme complex; activation, % at 11.4 µM; P00514+P68181; AID 504707; hit rate 0.083% among 340,000; PKA-R1A dissociation, Cy5-IP20 fluorescence polarization; scaled: DMSO 0%, 113 µM cGMP 100%;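 active = percent activation above the mean of all tested compounds plus 3 SD, cut at about 19% in these data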;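 also: higher means more PKAc released from R1A so a rise in polarization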
MsrA inh: inhibitors of bovine MsrA | purified bovine MsrA, absorbance read-out | inhibition, % at 15.5 µM | hit rate 0.75% among 360,000;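 also: 0% = vehicle wells with enzyme and 100% = reference inhibitor wells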
MsrA inh confirm: confirmation of bovine MsrA inhibitors. purified bovine MsrA, absorbance read-out. hit rate 41% among 2,300. shares compounds with MsrA inh. inhibition, % at 15.5 µM;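 also: coupled to thioredoxin reductase with NADPH and selenocystamine and DMSO as substrate; 0% = vehicle only and 100% = full effect of reference inhibitor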
* hit, by the source's call; / = not tested or not shown. Rule as the data show it, unless noted: active = inhibition above about 4.5%; inactive = the rest.

SMILES	IMP-1 inhibitor	PKA-R2B activ	MsrA act	VIM-2 inhibitor	PKA-R1A act	MsrA inh	MsrA inh confirm
COc1ccc(-c2cnnc(N/N=C/c3ccc(O)c(OC)c3)n2)cc1	0	-15	-14	-2	-8	6.4*	6.6*
O=C(O)c1cccc(Cn2c(Cl)c(/C=N/NC(=O)c3ccc(O)cc3)sc2=O)c1	-2	-4	-7	-3	-7	8.5*	5.5*
Cc1ccc(C)c(NC(=O)CSc2nnc(C)c(=O)n2N)c1	-4	-2	-3	-3	-1	1	/
CC(=O)N1CC2(NC(=O)c3ccccc3N2)c2ccccc21 (stereo unspecified)	-1	-1	-1	-4	2	1	/
Cc1nc2cc(-c3sccc3-n3cccc3)nn2c(C)c1C	-1	0	-11	-1	5	8.2*	7.1*
COCCNC(=O)C(c1cccs1)N(Cc1ccccc1)C(=O)Cn1nnc2ccccc21 (stereo unspecified)	-1	1	1	-4	-7	-2	/
CCN(CC)c1ccc(C=Nc2ccccc2C)c(O)c1	-3	5	-4	-3	-1	6.5*	3
COc1ccc(OC)c(/C=C2\Oc3cc(OCC(=O)N4CCC[C@H]4C(=O)O)ccc3C2=O)c1	-3	11	-5	3	-5	/	/
Cc1ccc(Cl)cc1NC(=O)N(C)CCOC(=O)Nc1cccc(Cl)c1	/	/	/	/	/	1	/
CN1/C(=C\C(=O)COC(=O)c2ccc(O)c(O)c2)C(C)(C)c2ccccc21	-3	/	/	-3	/	4.8*	4
Cc1ccccc1OCC(=O)OCC(=O)Nc1cc(S(C)(=O)=O)ccc1Cl	/	1	-6	/	1	2	/
O=C1NC[C@@H](CCCCN2CCN(CCC3CCCCC3)C(=O)C2=O)N(CC2CCCCC2)C1=O	/	/	-1	/	/	0	/
COC(=O)CSC1=C(C#N)C(=O)NC(c2ccccc2)S1 (stereo unspecified)	-2	1	-19	-1	-9	6.1*	4.8*
CC(C)c1nc(NCCO)c(C#N)c2c1CCCC2	-1	-9	-12	0	-6	8.8*	7.0*
CN(CC(=O)Nc1ccc(N2CCOCC2)cc1)C(=O)Cc1ccccc1	/	5	-2	/	7	5.3*	0
CS(=O)(=O)N1Cc2cc(C(=O)NCC3CC3)nc(-c3cccc(-c4cccnc4)c3)c2[C@@H]1CCO	/	/	3	/	/	0	/
CCN(CC)c1ccc(/C=N/NC(=O)c2ccco2)cc1	-5	-9	-7	0	-2	5.2*	4
CCOC(=O)/C(C#N)=C1/C=CN(C)C(C)=N1	0	-3	-7	0	0	6.6*	6.0*
CN(Cc1ccccc1)C1=CC(=[N+]2CCCC2)CC(C)(C)C1	0	4	-5	-1	-5	5.5*	3
Cc1ccc(C2(c3noc(CN4CCOCC4)n3)CCCC2)cc1	-2	-2	-6	-4	2	-1	/
CC(=O)Oc1ccc(/C=N/NC2=NS(=O)(=O)c3ccccc32)cc1	-3	1	-2	-3	4	3	/
BrC(/C=C\c1ccccc1)=N/Nc1nc(N2CCOCC2)nc(N2CCOCC2)n1	-3	-6	-10	0	-5	6.7*	4.6*
CC(/C=N/NC(=O)c1nnn(-c2nonc2N)c1CN(C)C)=C\c1ccco1	-4	6	-3	-2	11	6.2*	7.3*
O=S1(=O)N[C@H](Cc2ccccc2)COc2cccc(F)c21	/	/	/	/	/	3	/
O=C(CCNC(=O)c1ccc(Cl)cc1)NNC(=O)c1ccc(F)cc1	/	-12	0	/	-1	0	/
SMILES	IMP-1 inhibitor	PKA-R2B activ	MsrA act	VIM-2 inhibitor	PKA-R1A act	MsrA inh	MsrA inh confirm
O=P(CCCCCCCCCP(=O)(c1ccccc1)c1ccccc1)(c1ccccc1)c1ccccc1	-2	-4	5	-1	-5	1	/
CCOC(=O)N1c2ccccc2Sc2ccccc21	-2	-4	-4	1	6	0	/
COC(=O)[C@]12C[C@H](CC(=O)NCc3cccc4ccccc34)C(=O)N(Cc3ccc4c(c3)OCO4)C1=C[C@H](C(C)(C)C)O[C@@H]2C	/	/	/	/	/	1	/
c1csc(-c2nnc(-c3ccc(N4CCOCC4)cc3)o2)c1	-2	4	-3	2	1	5.2*	4
CC1CC(C)CN(C(=O)c2cc3ccccc3o2)C1 (stereo unspecified)	/	-1	-5	/	-3	-1	/
COC(=O)c1ccc(NC2=CC(=O)CC(C)(C)C2)cc1	0	-15	-5	-3	0	4.9*	5.0*
CSc1ccc(/C=N/NC(=O)c2ccc(O)cc2)cc1	-3	-7	-7	0	-8	7.9*	5.8*
COC(=O)[C@]12C[C@H](CC(=O)NCC3CCCCC3)C(=O)N(CCC3=CCCCC3)C1=C[C@H](C(C)(C)C)O[C@@H]2C	/	/	/	/	/	0	/
O=S1(=O)N=C(N(CCO)/N=C/C=C/c2ccccc2)c2ccccc21	-2	4	-8	2	-10	8.3*	5.7*
Cc1ccc(NC(=O)/C(C#N)=C/c2cccs2)c(C)c1	-4	-5	2	-3	8	1	/
NC1=NC(=O)/C(=C/c2cn(CCC(=O)O)nc2-c2ccc(F)cc2)S1	-4	3	-6	-2	12	5.0*	3
CN(C)c1ccc(/C=C/C=N/Nc2nc(N3CCOCC3)nc(N3CCOCC3)n2)cc1	-3	-2	-3	-2	3	6.0*	4
Cc1cc(/C=C(\C#N)C(=O)O)c(C)n1-c1ccc(Br)cc1	-3	-3	-6	-2	-10	7.4*	4.8*
COc1cc(/C=C2/C(C)=C(C#N)c3nc(N)c(C#N)c(C)c32)ccc1OCC(=O)O	-1	/	/	-2	/	5.0*	2
C[C@@H]1ON(C)[C@H]2C[C@H]3c4cc(-c5cccc(Cl)c5)ccc4CCN3C[C@@H]12	/	/	/	/	/	0	/
Fc1ccccc1-c1ccc(/C=N/Nc2nc3ccccc3[nH]2)o1	-6	-13	-2	-5	-1	2	/
CCCN(CCC)Cc1c(C(=O)N/N=C/c2ccc(C)o2)nnn1-c1nonc1N	-4	4	-2	-2	7	1	/
Cc1ccc(-n2c(-c3cccc(C)c3)n[nH]c2=S)cc1	-4	7	-10	0	3	-1	/
CCN(CC)c1ccc(C2NCC(c3ccc([N+](=O)[O-])cc3)O2)cc1 (stereo unspecified)	-3	-12	-5	-2	4	5.3*	4.7*
CN(C)N=Nc1nc[nH]c1C(N)=O	/	-5	-2	/	2	2	/
Fc1cnc(N2CCOCC2)nc1N1CCc2ccccc21	-4	-14	-1	-2	-13	8.0*	3
CCOC(=O)CSC1=NC(=O)/C(=C\c2ccc(Cl)cc2)S1	-3	-8	3	-5	-1	5.2*	3
COc1cccc(C2=N/C(=C\N(C)C)C(=O)O2)c1	-5	6	-8	-3	-6	11*	7.0*
